Screening results from PubChem.
The list is not random: actives were taken first. Their share in the collection is about 1.6%.
SIAE inh – human SIAE inhibitors, primary screen, biochemical, fluorescence polarization, FP-Rh probe, 1536-well HTS; Sialate O-acetylesterase (Homo sapiens), Q9HAT2; SIAE FP-Rh probe binding; inhibition, % at 9.66 µM; 370,000 compounds, 0.69% hits; AID 1053197, 2014;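 active means inhibition above a cutoff: mean of compounds within the control limits plus 3 SD of those, cut at about 17% in these data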
ABHD4 inh – ABHD4 inhibitors, primary screen, biochemical, fluorescence polarization, mouse; (Lyso)-N-acylphosphatidylethanolamine lipase (Mus musculus), Q8VD66; purified mABHD4, FP-Rh probe fluorescence polarization; inhibition, % at 8.92 µM; 370,000 compounds, 0.54% hits; AID 720543, 2013;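 active means inhibition exceeding the mean over every tested compound plus 3 SD, cut at about 30% in these data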
Target sequence (Q8VD66 whole entry, looked up): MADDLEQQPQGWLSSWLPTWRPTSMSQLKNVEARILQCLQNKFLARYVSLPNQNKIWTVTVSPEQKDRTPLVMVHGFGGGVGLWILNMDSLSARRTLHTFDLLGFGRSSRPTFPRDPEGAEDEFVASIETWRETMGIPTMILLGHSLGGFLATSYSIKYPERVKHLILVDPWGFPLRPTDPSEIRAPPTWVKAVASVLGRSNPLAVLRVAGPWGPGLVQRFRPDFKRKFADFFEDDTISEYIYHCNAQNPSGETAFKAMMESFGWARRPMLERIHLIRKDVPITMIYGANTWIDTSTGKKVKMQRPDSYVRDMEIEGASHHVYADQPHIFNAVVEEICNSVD
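Assay system: mABHD4 protein; medium: HEPES pH 7.0, NaCl, Pluronic buffer; dosing: 8.92 µM, single dose; schedule: 45 min + 60 min at 25 °C; signal: FP readout, ex 525 nm / em 598 nm; read-out: normalized percent inhibition of probe labeling; repeats: single replicate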
DAGLB inhibitor – DAGLB lipase inhibitors, primary screen, biochemical, fluorescence, HTS. HEK293T DAGLB membrane lysate, EnzChek fluorogenic substrate. inhibition, % at 5.17 µM. 340,000 compounds, 0.059% hits; in the data active means inhibition above about 34%
HTRA1 inhibitor – HTRA1 serine protease inhibitors, primary screen, biochemical, fluorescence polarization, HTS. recombinant HTRA1, FP-rhodamine activity-based probe. inhibition, % at 5.96 µM. 340,000 compounds, 0.5% hits. AID 504803, 2011; in the data active means inhibition above about 36%
TCR-CD3 inh – inhibitors of human TCR-CD3 interaction, primary screen, biochemical, fluorescence, TAMRA-labeled TCR probe; T-cell receptor (TCR); inhibition, % at 9.4 µM; 360,000 compounds, 0.37% hits; AID 651800, 2012;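 further: recombinant mutant TCR 2C K166C tagged with TAMRA read by polarization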
HTRA1 inh conf – HTRA1 protease inhibitors, retest, confirmation, biochemical, fluorescence polarization; shares compounds with HTRA1 inhibitor; recombinant HTRA1, FP-rhodamine activity-based probe; inhibition, % at 5.96 µM; 1,600 compounds, 66% hits;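 active means mean inhibition over three repeats above a set limit taken from the earlier primary screen, cut at about 37% in these data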;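 further: inhibitors block probe binding so polarization drops and inhibition rises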
BSA TAMRA ctr – compounds interfering with TAMRA-BSA probe, counter-screen for TCR-CD3 interaction inhibitor project, biochemical, fluorescence, TAMRA-labeled BSA; shares compounds with TCR-CD3 inh; TAMRA-labeled BSA probe fluorescence counterscreen; inhibition, % at 9.4 µM; 1,200 compounds, 10% hits; AID 652035, 2013; in the data active means inhibition above about 23%
TCR-CD3 conf – TCR-CD3 interaction inhibitors, retest, confirmation, biochemical, fluorescence, TAMRA-labeled TCR probe; shares compounds with TCR-CD3 inh; TAMRA-labeled TCR probe fluorescence binding assay; inhibition, % at 9.4 µM; 1,200 compounds, 48% hits; AID 652036, 2013
ABHD4 confirm – ABHD4 inhibitors, retest, confirmation, biochemical, fluorescence polarization, mouse; shares compounds with ABHD4 inh; purified mABHD4, FP-Rh probe fluorescence polarization; inhibition, % at 8.92 µM; 1,800 compounds, 55% hits; AID 720658, 2013;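 active means mean inhibition across replicates above the hit cutoff set in the primary screen, cut at about 30% in these data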
Numbers stand for hits; n = inactive; x = not tested or not shown. Unless noted, no stated cut-off is given here; in the data, active means inhibition above about 19%; inactive means the rest.

SMILES	SIAE inh	ABHD4 inh	DAGLB inhibitor	HTRA1 inhibitor	TCR-CD3 inh	HTRA1 inh conf	BSA TAMRA ctr	TCR-CD3 conf	others
CN1OC[C@@H]2CN(C(=O)c3ccc([N+](=O)[O-])cc3)[C@H](c3ccccc3Br)C[C@@H]21	n	n	x	x	n	x	x	x
CCC(=Nc1ccc(N)cc1)C1=C(O)C(C(=O)OC)C(C)(C)CC1=O (stereo not drawn)	25	82	n	53	68	n	n	n	ABHD4 confirm=n
NC(=O)[C@H]1CC2(CC(c3cccc(NC(=O)COc4ccc(Cl)cc4)c3)=NO2)CN1C(=O)c1ccc(Cl)cc1 (stereo partly drawn)	n	n	n	n	n	x	x	x
COc1cccc(/C=C2/SC(=S)N(CC(=O)NNC(=O)c3ccccc3O)C2=O)c1	n	n	n	46	25	n	n	46
O=c1cc(-c2ccc(O)cc2)oc2c(O)c(O)c(O)c(O)c12	n	36	n	52	23	59	n	38	ABHD4 confirm=n
Cc1ccc2nc(/C(C#N)=C/c3ccc(O)c(O)c3)[nH]c2c1	n	55	n	67	n	92	x	x	ABHD4 confirm=52
CCOC(=O)c1cc(S(=O)(=O)NC2CCCCC2)cn1C	n	n	n	n	30	x	n	n
Cc1ccc(-c2nc3c(C)cc(Br)cn3c2Cc2ccsc2)cc1	n	n	x	x	23	x	n	n
Cc1ccc(S(=O)(=O)N2CCC(C(=O)NNC(=O)c3ccccc3O)CC2)cc1C	n	n	n	n	41	x	n	32
CCN(C)C1CN(Cc2cn(Cc3cc(C)cc(C)c3)nn2)S(=O)(=O)C1 (stereo not drawn)	n	n	x	x	n	x	x	x
COc1ccc(-c2cc(=O)oc3c(O)c(O)ccc23)cc1	n	n	n	73	21	86	n	n
CCN(CC)c1ccc(N=Cc2cc(Br)ccc2O)cc1	n	45	n	60	n	n	x	x	ABHD4 confirm=n
COc1ccc(C(=O)CSc2nnc(-c3n[nH]c4c3CCC4)n2N)cc1OC	n	n	x	x	x	x	x	x
Cc1cc2cc(CNC(=O)COc3ccccc3)ccc2n1C	n	32	n	45	27	n	n	n	ABHD4 confirm=n
CCN(CC)C(=O)c1ncn2c1C(=O)NC[C@@H]2C	n	n	x	x	n	x	x	x
COc1cccc(Cn2cc(COC(=O)NCC(C)C)nn2)c1	n	n	x	x	x	x	x	x
CN(C)c1ccc(C(=O)N/N=C/c2cc(Br)cc(Br)c2O)cc1	n	n	x	x	33	x	n	43
COc1ccc(N2CCN(C(c3cccs3)C(C)NC(=O)C(=O)N3CCCCC3)CC2)cc1 (stereo not drawn)	n	n	n	n	n	x	x	x
COc1ccc(CCn2c(O)cc3nn(-c4nc5ccccc5s4)c(=O)c-3c2C)cc1	n	37	n	42	n	88	x	x	ABHD4 confirm=n
Oc1c(C=Nc2cccc3cccnc23)sc2ccccc12	n	n	x	x	29	x	60	28
COc1ccc(NC(=O)c2cccs2)cc1	n	n	n	n	n	x	x	x
C[C@H](CO)N1C[C@H](C)[C@@H](CN(C)S(C)(=O)=O)Oc2ccc(NC(=O)Nc3ccc(C(F)(F)F)cc3)cc2C1=O	n	n	n	n	n	x	x	x
O=[N+]([O-])c1ccc(Cl)c2c1C1C=CCC1C(c1ccccn1)N2 (stereo not drawn)	n	43	n	60	n	43	x	x	ABHD4 confirm=74
Cc1ccccc1NS(=O)(=O)c1ccc(C(=O)N2CCC2)cc1	n	n	n	n	20	x	n	n
CNc1nc(N)c([N+](=O)[O-])c(Nc2cccc(Br)c2)n1	n	n	x	x	x	x	x	x
SMILES	SIAE inh	ABHD4 inh	DAGLB inhibitor	HTRA1 inhibitor	TCR-CD3 inh	HTRA1 inh conf	BSA TAMRA ctr	TCR-CD3 conf	others
COC(=O)C1=C(C)N(C)C(=NCc2ccc(OC)cc2)NC1c1cccc(F)c1 (stereo not drawn)	n	n	x	x	n	x	x	x
COC(=O)C1CN(Cc2cn(Cc3ccc(OC)cc3)nn2)CCS(=O)(=O)N1Cc1ccc(OC)cc1 (stereo not drawn)	n	n	x	x	x	x	x	x
CN(C)[C@H]1CCN(c2ccc3c(c2)OCCCN(C2CC2)S3(=O)=O)C1	n	n	x	x	x	x	x	x
CCOC(=O)NC[C@@]1(C(=O)OC)CC(=O)N(C)[C@@H]1c1ccccc1	n	n	x	x	x	x	x	x
CC1OC(Nc2cccc3ccccc23)C(O)C(O)C1O (stereo not drawn)	n	36	n	43	n	n	x	x	ABHD4 confirm=n
CC(=O)Nc1ccc(OCC(C)CN2CCC(C(O)(c3ccccc3)c3ccccc3)CC2)cc1 (stereo not drawn)	n	n	x	x	x	x	x	x
O=C(O)C1Nc2c(O)cc(Cl)c([N+](=O)[O-])c2C2C=CCC12 (stereo not drawn)	53	61	n	66	91	63	n	51
O=c1c(O)c(-c2ccccc2)oc2cc(O)cc(O)c12	n	n	n	n	n	x	x	x
Cc1nonc1C(=O)N/N=C/c1ccc(O)c(O)c1	n	n	n	n	n	x	x	x
O=C(CSc1nc2ccccc2n1CCc1ccccc1)c1ccc(O)c(O)c1	20	n	n	70	23	66	n	32
Oc1c(I)cc(I)c2cccnc12	34	33	n	72	n	66	x	x	ABHD4 confirm=n
C#CCNC(=O)CSCc1nc(-c2ccc(OCC)cc2)oc1C	n	n	x	x	x	x	x	x
CN(C)c1ccc(/C=N\NC(=O)c2cccc(S(=O)(=O)N(C)C)c2)cc1	n	n	x	x	x	x	x	x
CCCCCCCCCCCCCCCCn1cc[n+](C)c1	n	44	n	66	n	81	x	x	ABHD4 confirm=51
CCN(C[C@H]1[C@@H](c2ccc(C3=CCCC3)cc2)[C@H](CO)N1c1nc(C)c(C)s1)S(=O)(=O)c1ccccc1[N+](=O)[O-]	n	n	x	x	x	x	x	x
O=C(COC(=O)Cc1ccc(Cl)cc1Cl)NCCC1=CCCCC1	n	n	n	n	n	x	x	x
